Results reported in publication PMC10834355 (Cell metabolism, 2023).
Like-named read-outs stand apart in the source and are kept apart here. Values belong to the molecule of their own block, whether it stands above or below them.

What was measured:
human β-cell = conditions: ref El Ouaamari et al., 2016; cited from earlier work
[1] = molecular target: human pancreatic elastase (PE); assay: Absorbance-based protease activity assay, human PE; assay type: biochemical; conditions: read-out: IC50 PE
Procedure, shortened: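 Human pancreatic elastase (500 ng) mixed with 15 two-fold dilutions of test compound starting at 20 μM. Blank (no-enzyme) and DMSO wells serve as controls. Preincubated 3 min at 37°C, then N-methoxysuccinyl-Ala-Ala-Pro-Val-p-nitroanilide added. After 2 h at 37°C, absorbance read at 405 nm, 21 reads over 5 min. IC50 derived from the dilution series.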

Ins+ cells = assay: β-cell regeneration after metronidazole ablation in Tg; assay type: in vivo, zebrafish (Danio rerio); conditions: added to growth medium 4–6 dpf, vs DMSO
Procedure, shortened: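 Tg(ins:flag-NTR);Tg(tp1:H2BmCherry) zebrafish larvae had β-cells ablated in E3 medium with 10 mM metronidazole, 1% DMSO and 0.2 mM 1-phenyl-2-thiourea from 3 to 4 dpf. From 4 to 6 dpf, larvae were exposed to DMSO or test compound in the medium. Larvae then euthanized, fixed, immunostained with anti-insulin (1:100), imaged and Ins+ cells counted.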

[2] = molecular target: porcine pancreatic elastase (pPE) (Sus scrofa, UniProt P00772); assay: Absorbance-based protease activity assay, pPE; assay type: biochemical
Sequence of porcine pancreatic elastase (pPE) (P00772 27-266): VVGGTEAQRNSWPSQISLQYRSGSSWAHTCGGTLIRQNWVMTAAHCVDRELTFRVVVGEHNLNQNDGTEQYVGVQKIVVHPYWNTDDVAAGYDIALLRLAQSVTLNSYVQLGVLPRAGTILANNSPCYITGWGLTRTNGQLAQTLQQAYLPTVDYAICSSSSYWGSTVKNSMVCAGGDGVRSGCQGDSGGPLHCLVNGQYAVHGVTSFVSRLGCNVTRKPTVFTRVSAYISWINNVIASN
Procedure, shortened: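 Porcine pancreatic elastase (500 ng) was combined with 15 two-fold dilutions of test compound, starting at 20 μM. Controls were enzyme-free blank wells and enzyme-plus-DMSO wells. After 3 min at 37°C, N-methoxysuccinyl-Ala-Ala-Pro-Val-p-nitroanilide substrate was added. After 2 h at 37°C, absorbance at 405 was read every 15 s for 21 reads (5 min).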

[3] = molecular target: T1, human neutrophil elastase (NE) (Homo sapiens, UniProt P08246); assay: Absorbance-based protease activity assay, human NE; assay type: biochemical
T1 sequence (P08246 30-267): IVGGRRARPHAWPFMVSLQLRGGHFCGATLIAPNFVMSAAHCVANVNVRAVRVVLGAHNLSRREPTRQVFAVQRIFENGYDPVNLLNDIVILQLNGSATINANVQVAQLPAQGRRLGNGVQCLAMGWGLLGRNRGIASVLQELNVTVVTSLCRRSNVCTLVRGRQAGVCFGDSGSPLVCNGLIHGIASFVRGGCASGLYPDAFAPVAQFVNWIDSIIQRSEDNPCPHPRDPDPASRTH

EndoC-βH1 cells [4] = assay: Brillouin microscopy of cell stiffness; assay type: cell-based, human; conditions: PE 250 ng/ml, or PE + telaprevir (750 nm), 24 hr
Procedure, shortened: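 After 24 hr incubation, stiffness of 12 cells per condition mapped by confocal Brillouin microscopy: 780 nm single-frequency laser, virtually imaged phase array spectrometer, non-contact longitudinal mechanical read-out.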

human β-cells = assay: Proliferation; assay type: cell-based; conditions: 24 h, non-diabetic human islets
EndoC-βH1 cells [5] = assay: Phospho-PAK1 Western Blotting; assay type: cell-based, human
Procedure, shortened: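 EndoC-βH1 cells transfected with scramble oligo or siFAK, or with empty vector or C-terminal 3X FLAG-tagged PTK2 cDNA (lipofectamine). Cells starved overnight in growth medium with 2.8 mM glucose, then stimulated in 2.8 mM glucose plus 0.1% BSA with PBS or PE ± test compound. siFAK cells treated 30 min. RIPA lysates with protease/phosphatase inhibitors, BCA assay, immunoblot for PAK1 S144 and total PAK1.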

[6] = tested on: HCV-infected individuals with diabetes; conditions: ref Davis et al., 2017; Tallón de Lara et al., 2014; cited from earlier work
EndoC-βH1 cells [7] = assay: Static glucose-stimulated insulin secretion assay; assay type: cell-based, human
Procedure, shortened: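 EndoC-βH1 cells kept overnight in 2.8 mM glucose DMEM growth medium with vehicles (PBS, DMSO), PE 500 ng/ml and/or test compound 1.5 μM. Preincubated 1 hr in KRB (NaCl 115, NaHCO3 24, KCl 5, MgCl2 1, CaCl2 1, HEPES 10 mM; 0.2% BSA) at 2.8 mM glucose. Then 1 hr in KRB at 2.8 or 11.1 mM glucose with PE ± test compound. DNA content measured.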

EndoC-βH1 cells [8] = assay: Phospho-ERK1/2 Western Blotting; assay type: cell-based, human; conditions: PE +/− telaprevir for 30 min
human cathepsin G = molecular target: T2, human cathepsin G (Homo sapiens, UniProt P08311); assay: Absorbance-based protease activity assay, human cathepsin G; assay type: biochemical
T2 sequence (P08311 21-255): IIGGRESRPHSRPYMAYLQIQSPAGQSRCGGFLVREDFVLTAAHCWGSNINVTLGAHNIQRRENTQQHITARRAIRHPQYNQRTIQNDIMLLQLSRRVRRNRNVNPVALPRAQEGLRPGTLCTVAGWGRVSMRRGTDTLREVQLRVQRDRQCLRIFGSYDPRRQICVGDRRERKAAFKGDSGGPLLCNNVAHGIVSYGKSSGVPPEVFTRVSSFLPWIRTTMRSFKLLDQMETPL
Procedure, shortened: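 Human cathepsin G (500 ng) combined with 15 two-fold dilutions of test compound from 20 μM; blank and DMSO wells included. After 3 min at 37°C, succinyl-Ala-Ala-Pro-Phe-p-nitroanilide substrate added and absorbance at 405 nm read immediately, 21 reads over 5 min.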

[9] = tested on: transplanted human islets; assay type: in vivo, NSG mice; conditions: 4 weeks
Procedure, shortened: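 Male 8–10-week NSG mice received 1000 hand-picked human islet equivalents under the kidney capsule. After engraftment, vehicle (DMSO) or test compound was given by osmotic pump for 28 days. Grafts fixed overnight at 4°C in zinc formalin and cut as 5-μm paraffin serial sections. Sections co-stained for Ki67 or pHH3 with insulin and DAPI; cell death by TUNEL.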

HFD mice = assay: High-fat diet insulin-resistant mice, osmotic pump treatment; assay type: in vivo, C57BL6/J mice
Procedure, shortened: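 Male C57BL6/J mice, obtained at 4 weeks old, kept on low-fat or high-fat diet for 24 weeks. From week 20, weight-matched animals received vehicle (DMSO) or test compound at 30 or 300 μg/kg/day for 28 days by subcutaneous osmotic pump; low-fat mice got vehicle. GTT, ITT and in vivo GSIS at weeks 0 and 4; insulin by ELISA. Pancreas sections used for immunofluorescent β-cell proliferation and mass.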

human islets [10] = assay: Phospho-antibody microarray; assay type: cell-based; conditions: 30 min
Procedure, shortened: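 Human islets cultured overnight in Miami Media #1A at 37°C, 5% CO2. 200 hand-picked islet equivalents collected after 10- or 30-min stimulation and processed for the phospho-antibody array.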

EndoC-βH3 cells = assay: Viability assays; assay type: cell-based, human
Procedure, shortened: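 EndoC-βH3 cells exposed to 1 μM tamoxifen for 21 days, then 14 days wash-out. Starved overnight in 2.8 mM glucose medium and stimulated in 2.8 mM glucose with 0.1% BSA. Cells then trypsinized and labelled with EdU 5 μM for 3 h at 37°C, plus Annexin V. Up to 10,000 cells counted by flow cytometry. Caspase-3 activity measured colorimetrically at 405 nm.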

[11] = tested on: primary human β-cell cultures; assay: Viability assay in dispersed human islet cells; assay type: cell-based
Procedure, shortened: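 Human islets dispersed with TrypLE for 30 min at 37°C, neutralized with FBS, seeded on ECM/fibronectin and left overnight. Pretreated 24 h with water or FSLLRY-NH2 plus EdU 10 μM, then 24 h with vehicles or compounds plus EdU 10 μM. β-cells labelled with DA-ZP1; EdU Click-iT Alexa 647 and APC Annexin V. ≥4000 live (Zombie NIR-negative) cells counted by flow cytometry.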

human islets [12] = assay: Western Blotting of phosphoproteins in human islets; assay type: cell-based; conditions: telaprevir 1.5 or 150 μM for 30 min
Procedure, shortened: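 Human islets cultured overnight in Miami Media #1A at 37°C, 5% CO2, then exposed to test compound for 30 min. RIPA lysates with protease and phosphatase inhibitors, protein by BCA, immunoblotted with phospho-specific and total antibodies.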

[13] = telaprevir HD 300 μg/kg/day, osmotic pumps

Molecule: CC(C)[C@@H]1C(=O)N(S(C)(=O)=O)[C@@H]2CCN(C(=O)/C=C/CN3CCCCC3)[C@H]21.Cl [GW311616A]
human β-cell proliferation (human β-cell): enhance human β-cell proliferation

IC50 [1]: 2300 nM
IC50 [2]: 2000 nM
Molecule: CC(C)(C)C(=O)Oc1ccc(S(=O)(=O)Nc2ccccc2C(=O)NCC(=O)O)cc1 [sivelestat]
Ins+ cells after β-cell ablation (Ins+ cells): trend towards an increase
human β-cell proliferation (human β-cell): enhance human β-cell proliferation

IC50 [1]: 3600 nM
IC50 [2]: 107000 nM
IC50 [3]: 33600 nM
Molecule: C[C@@H](O)[C@H]1C(=O)N2C(C(=O)O)=C(SC3CN(C4=NCCS4)C3)[C@H](C)[C@H]12 [tebipenem]

Molecule: CCC[C@H](NC(=O)[C@@H]1[C@H]2CCC[C@H]2CN1C(=O)[C@@H](NC(=O)[C@@H](NC(=O)c1cnccn1)C1CCCCC1)C(C)(C)C)C(=O)C(=O)NC1CC1 [telaprevir]
Brillouin frequency shift (stiffness) (EndoC-βH1 cells [4]): completely reverse these effects
IC50 [1]: 15.8 nM
proliferation of other islet cell types, including α-cells and δ-cells (human β-cells): did not significantly stimulate proliferation
β-cell apoptosis (TUNEL) (human β-cells; telaprevir at 100 μg/ml): significantly reducing apoptosis
β-cell proliferation (Ki67 or pHH3), increase compared to control (human β-cells; telaprevir at 100 μg/ml): ~ 3 fold
phospho-PAK1 levels in scramble cells (EndoC-βH1 cells [5]; 30 min, PE vs PBS, or PE + telaprevir at high dose vs PE alone): significantly increasing phosphorylation of PAK1
phosphorylated PAK1 in siFAK cells (EndoC-βH1 cells [5]; PE + telaprevir vs PE-treated siFAK samples, 30 min): significantly decreased
phospho-PAK1 levels in EV (empty vector) cells (EndoC-βH1 cells [5]; PE, or PE + telaprevir): restored
HbA1C levels [6]: reduce
circulating C-peptide [6]: increase
glucose responsiveness (GSIS) in cells treated with PE (EndoC-βH1 cells [7]; PE 500 ng/ml + telaprevir 1.5 μM): restore glucose responsiveness
β-cell function (GSIS) in the absence of PE (EndoC-βH1 cells [7]; telaprevir 1.5 μM alone): maintained normal function
Ins+ cells after β-cell ablation (Ins+ cells): significant increase
phospho-ERK1/2 levels (EndoC-βH1 cells [8]): significantly increased phospho-ERK1/2 levels
inhibition of human cathepsin G (human cathepsin G): virtually no effect
IC50 ([2]; read-out: IC50 pPE): 40.2 nM
blood glucose (random-fed or fasting) levels, body weight, glucose sensitivity or human C-peptide levels ([9]; 30 or 300 μg/kg/day, vs vehicle): did not observe differences between groups
Ki67+ β-cells in human grafts [9, 13]: increase
TUNEL+ β-cells in human grafts [9, 13]: decrease
insulin sensitivity or GSIS (HFD mice; 4-week time point, vs HFD vehicle): did not affect
glucose tolerance (HFD mice; high dose 300 μg/kg/day, week 4, vs HFD vehicle): improvement in glucose tolerance
random-fed blood glucose levels or body weights (HFD mice; telaprevir 30 or 300 μg/kg/day vs HFD vehicle): did not exhibit differences
area under the curve during GTT (HFD mice; telaprevir HD 300 μg/kg/day): statistically similar to the LFD vehicle group, although not significantly different from vehicle-HFD mice
β-cell mass (HFD mice; telaprevir HD 300 μg/kg/day vs HFD vehicle): significantly higher β-cell mass
4 h fasting C-peptide and fasting blood glucose (HFD mice; telaprevir HD, after 4-week treatment compared to week 0): lowered
β-cell mass (HFD mice; telaprevir LD 30 μg/kg/day vs HFD vehicle): comparable
β-cell size (HFD mice; telaprevir LD and HD vs HFD vehicle): slightly lower β-cell size
protease-activated receptor (PARs) signaling cascade (human islets [10]): significantly modulated
IC50 [3]: 3600 nM
concentrations that partially inhibit human NE activity [3]: > 10 µM
regeneration levels and survival of siFAK FSLLRY-treated cells (EndoC-βH3 cells; PE + telaprevir): restored
proliferation/apoptosis ratio (β-cell viability) in scramble cells (EndoC-βH3 cells; tamoxifen-treated EndoC-βH3, PE, or PE + telaprevir): boosted β-cell viability levels even higher than control cells
β-cell viability (EdU+/Annexin V+ in DA-ZP1+ cells) ([11]; PE +/− telaprevir for 24 h): significantly improved β-cell survival
phosphorylation levels of PAK1, PTK2B and ERK1/2 (human islets [12]): up-regulated

Molecule: FSLLRY-NH2
capacity of telaprevir to counteract the detrimental effects of PE in FSLLRY-NH2 treated cells ([11]; FSLLRY-NH2 pre-incubation, PE + telaprevir 24 h): impaired

B1: SerpinB1: endogenous protease (elastase) inhibitor derived from the liver that promotes human β-cell proliferation (protein, UniProt P30740 1-379, looked up)
Leukocyte elastase inhibitor: MEQLSSANTRFALDLFLALSENNPAGNIFISPFSISSAMAMVFLGTRGNTAAQLSKTFHFNTVEEVHSRFQSLNADINKRGASYILKLANRLYGEKTYNFLPEFLVSTQKTYGADLASVDFQHASEDARKTINQWVKGQTEGKIPELLASGMVDNMTKLVLVNAIYFKGNWKDKFMKEATTNAPFRLNKKDRKTVKMMYQKKKFAYGYIEDLKCRVLELPYQGEELSMVILLPDDIEDESTGLKKIEEQLTLEKLHEWTKPENLDFIEVNVSLPRFKLEESYTLNSDLARLGVQDLFNSSKADLSGMSGARDIFISKIVHKSFVEVNEEGTEAAAATAGIATFCMLMPEENFTADHPFLFFIRHNSSGSILFLGRFSSP
human β-cell proliferation (human β-cell): promotes human β-cell proliferation
